These molecules were tested on OVCAR-3 (assay: Cytotoxicity against human OVCAR3 cells).
Format: functional
CCCCC[C@@H]1Cc2cc(O)c(C(=O)O)c3c2[C@H](C[C@]2(OC[C@H](CC(=O)C(C)(CC)C(=O)OC)[C@H]2C)O3)O1 (stereo not given in full) [BERKELIC ACID] was tested, and the GI50 was 0.091 µM.

What follows are molecules tested on Influenza A virus (assay: Antiviral activity against Influenza A virus H1N1 infected in MDCK cells assessed as compound concentration required for inhibiting influenza virus yield at 48 h post-infection by crystal violet staining based CPE inhibition assay).
Format: functional, organism-based
Summary of the method: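 CPE-inhibition assay against influenza A (H1N1). Ribavirin was the positive control. Activity was reported as an IC50 in μM.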
CCC[C@]1(OC)OC(=O)c2c1cc(O)c(O)c2C [PURPURESTER A] was tested, and the IC50 was 85.3 µM. For C/C=C/C1=CC2=CC(=O)[C@@](C)(OC(=O)c3c(C)cc(O)cc3O)C(=O)C2=CO1, the IC50 was over 200 µM. In the case of NC(=O)c1ncn([C@@H]2O[C@H](CO)[C@@H](O)[C@H]2O)n1 [RIBAVIRIN], the IC50 is reported as 101 µM. Work on O=Cc1cc(C(=O)O)cc(O)c1C(=O)c1c(O)cccc1O yielded an IC50 of 58.6 µM. Work on C/C=C/C1=CC2=CC(=O)[C@@](C)(OC(=O)c3c(C)cc(O)cc3O)C(=O)[C@@]2(O)CO1 yielded an IC50 of 64 µM. Molecule C/C=C/C1=CC2=CC(=O)[C@@](C)(OC(=O)c3c(C)cc(O)cc3O)C(=O)[C@@]2(O)[C@@H](O)O1 [PURPURQUINONE A] has an IC50 of over 200 µM. Work on C/C=C/C1=CC2=CC(=O)[C@@](C)(OC(=O)c3c(O)cc(O)c(O)c3C)C(=O)[C@@]2(O)[C@@H](O)O1 [PURPURQUINONE B] yielded an IC50 of 61.3 µM. Molecule CC1=C(O)C(=O)c2cc(O)c(O)cc2C1=O has an IC50 of over 200 µM. For CC/C=C1\OC(=O)c2c1cc(O)c(O)c2C [PURPURESTER B], the IC50 was over 200 µM.

Source: ChEMBL document CHEMBL1821623, “Anti-influenza virus polyketides from the acid-tolerant fungus Penicillium purpurogenum JS03-21” (J Nat Prod, 2011)
